The text below walks through data of ChEMBL document CHEMBL4339200, “Structure-based Discovery of Phenyl (3-Phenylpyrrolidin-3-yl)sulfones as Selective, Orally Active RORγt Inverse Agonists” (ACS Med Chem Lett, 2019).

Broadly, the half-life is the time needed for the level to fall by half in the phase considered. A word on the IC50: it is the concentration at which inhibition is half-maximal. Higher therefore signals lower potency. For orientation: bioavailability means dose-corrected exposure relative to a reference, in per cent. A higher bioavailability goes with much systemic uptake. A word on the inhibition in vivo: it is the drop in the measured response relative to a control, in per cent. A lower inhibition in vivo goes with little suppression.

Bounds are passed on as bounds.

A short description of series [1]: Half life in mouse liver microsomes. It is filed as ADME, Microsome. Background: Liver microsomes are vesicles of endoplasmic reticulum, rich in cytochrome P450 enzymes.
The nature of series [2]: Inhibition of CYP1B2 (unknown origin). It is filed as ADME, Homo sapiens.
The nature of series [3]: Oral bioavailability in Balb/c mouse at 10 mg/kg. It is filed as ADME, organism-based. Particulars: in vivo. The essentials:
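Balb/c mice given a single intravenous dose of 2 mg/kg or an oral dose of 10 mg/kg. Plasma exposure was followed to derive Cmax, Tmax, AUC, t1/2, clearance, Vss and oral bioavailability (F).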

In a further series the test system is Mus musculus. Description: Inhibition of IL2/IL23-induced IL17F production in C57BL/6 mouse at 50 mg/kg, po bid treated 30 mins prior to 24 hrs IL2 challenge followed by IL2/IL23 addition at 0,7 and 23 hrs measured after 7 hrs post last IL2/IL23 challenge relative to control. It is filed as functional. Particulars: C57BL/6, po. The essentials: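 Naive mice were challenged three times with IL-2 plus IL-23 (first at 0 and 7 h) and dosed orally bid at 5, 15 or 50 mg/kg. Serum cytokines were measured 7 h after the final IL-2/IL-23 administration. An anti-IL-23 antibody served as positive control.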

The nature of series [4]: Permeability in human Caco2 cells. It is filed as ADME, cell-based. Particulars: Caco-2, read-out: permeability. The essentials:
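Caco-2 monolayer permeability, reported as permeation coefficient in nm/s; an efflux ratio was also determined.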
A general note: Caco-2 cells form a polarised layer with tight junctions and transporters.

Consider `O=C(O)[C@H]1CC[C@H](C(=O)N2CC[C@](c3ccc(C(F)(C(F)(F)F)C(F)(F)F)cc3)(S(=O)(=O)c3ccc(F)cc3)C2)CC1`, for which, in series [1], the half-life was > 120 min. Moreover, in series [2], the half-inhibitory concentration (IC50) was > 20 µM. The bioavailability in series [3] was found to be 99%. In the series with Mus musculus, the inhibition in vivo at 50 mg/kg was 98%. Moreover, in series [4], the Papp came out at 12 ×10⁻⁶ cm/s.
